Assay outcomes deposited in PubChem by Broad Institute.
DENV2 CPE: inhibitors of DENV2 cytopathic effect, primary screen, cell-based, plate reader, single concentration; DENV2-infected cells, cytopathic effect rescue; CPE inhibition, % at 9.99 µM; 350,000 tested, 1.7% active; AID 651640, 2012; in the data active means CPE inhibition above about 20%, passing the limit was not always enough; inconclusive means no clear call, values can overlap the other calls; tested in BHK-21 cells;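 further: 0% = median of neutral control wells and 100% = median of positive control wells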
E-selectin induc: E-selectin induction in HUVECs, primary screen, imaging, HUVEC, immunofluorescence imaging, single point | activation, % at 7.58 µM | 260,000 tested, 0.37% active | normalized: neutral wells 0, TNF-alpha wells 100 | P16581;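 active means mean E-selectin-positive cell signal at least 10% of the positive control, reached in at least 60% of replicates, without over 20% cell loss; inconclusive means no rule given, readout overlaps actives, possibly toxicity-flagged; inactive means the rest, including those meeting only one limit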
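Test system – human umbilical vein endothelial cells (HUVEC), E-selectin induction · Input – 3,000 HUVEC seeded per well · Buffer or medium – EGM-2, gelatin · Compound dosing – single-point compound dose · Detection – immunofluorescence imaging · Measure – percent E-selectin-positive cells · Controls – TNF-alpha high, DMSO low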
SIRT5 block: SIRT5 desuccinylase inhibitors, primary screen, biochemical, fluorescence imaging, single point, set 5; Purified SirT5, succinyl-peptide AMC, trypsin-coupled fluorescence; 330,000 tested, 1.1% active; inhibition, % at 15 µM; NAD-dependent protein deacylase sirtuin-5, mitochondrial (Homo sapiens), Q9NXA8; AID 652115, 2013; in the data active means inhibition above about 15%; inconclusive means no clear call, values can overlap the other calls
Target sequence (Q9NXA8 whole entry, looked up): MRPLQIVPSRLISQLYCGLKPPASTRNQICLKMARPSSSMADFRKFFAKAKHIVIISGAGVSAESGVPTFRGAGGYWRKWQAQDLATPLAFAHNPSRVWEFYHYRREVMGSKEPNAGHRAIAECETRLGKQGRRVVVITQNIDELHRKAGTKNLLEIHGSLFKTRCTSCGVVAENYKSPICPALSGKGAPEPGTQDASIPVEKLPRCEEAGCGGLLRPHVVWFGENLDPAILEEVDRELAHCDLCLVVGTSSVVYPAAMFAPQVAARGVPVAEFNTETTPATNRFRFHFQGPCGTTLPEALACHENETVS
Numbers without * were called inactive; ? = inconclusive; . = no result given; ! = not confirmed by another sample. Sampled rows, rich in hits. Any-hit rate of the full collection: about 2.8%.

SMILES | DENV2 CPE | E-selectin induc | SIRT5 block
C[C@@H](NC(=O)[C@@H]1[C@@H](CO)[C@@H]2Cn3c(cccc3=O)[C@@H]2N1CC1CCCC1)c1ccccc1 | 156.1* | 0.1 | 2.0
COc1ccc(NC(=O)O[C@H]2[C@H](OC(=O)Nc3ccc4c(c3)OCO4)[C@H](OC(=O)Nc3ccc4c(c3)OCO4)[C@@H](OC)O[C@@H]2CO)cc1 | 1.0 | . | -1.2
C[C@H](CO)N1C[C@H](C)[C@H](CN(C)Cc2ccccc2)Oc2ncc(C#Cc3cccnc3)cc2C1=O | 0.4 | -0.6 | 5.0
CCc1ccc(NC(=O)c2nc(S(=O)(=O)Cc3ccccc3)ncc2Cl)cc1 | 0.9 | -0.2 | -1.4
O=C(C[C@H]1CC[C@H]2[C@@H](COC[C@@H](O)CN2C(=O)c2ccc3c(c2)OCO3)O1)NCCN1CCCC1 | 27.1* | 0.0 | -2.1
O=C(C[C@H]1CC[C@@H](NC(=O)NC2CCCCC2)[C@@H](CO)O1)NCc1ccc(F)cc1 | 2.3 | -0.1 | 2.1
C[C@H](NC(=O)C[C@@H]1CC[C@H]2[C@@H](COC[C@H](O)CN2C(=O)Nc2ccccc2)O1)c1ccccc1 | 30.5* | 0.0 | -3.2
COc1ccccc1C(=O)COC(=O)CCN=C1NS(=O)(=O)c2ccccc21 | 2.3 | . | 2.8
C[C@@H]1CN([C@@H](C)CO)S(=O)(=O)c2ccc(-c3cccc(C(=O)N(C)C)c3)cc2O[C@H]1CN(C)C(=O)Cc1ccccn1 | 1.6 | 0.1 | -11.2
COc1ccccc1-c1cnc2c(c1)C(=O)N([C@@H](C)CO)C[C@H](C)[C@H](CN(C)Cc1cccnc1)O2 | 1.4 | 0.3 | -2.3
Cc1cc(F)ccc1-c1cc(C(=O)NCc2ccc(C(F)(F)F)cc2)[nH]n1 | 7.5 | 4.1 | 0.2
COc1ccc(CN(C)C[C@H]2Oc3ccc(NC(=O)CCC(F)(F)F)cc3C(=O)N([C@H](C)CO)C[C@H]2C)cc1 | 2.4 | . | -2.4
CC1=C/C(=C(\c2cc(C)c(O)c(Br)c2)c2ccccc2S(=O)(=O)O)C=C(Br)C1=O | -6.9 | 0.1 | 16.0*
COC(=O)C1=CN(Cc2ccc(OC)c(OC)c2)C=C(C(=O)OC)C1c1ccc(O)cc1 | ? | . | -14.7
Oc1ccc(-c2nccc(-c3ccc(Cl)cc3)n2)cc1 | -0.6 | . | 0.4
C[C@H]([C@H](O)c1ccccc1)N(C)C(=O)CN | -1.5 | 0.1 | 21.3*
O=C(O)C1Nc2c(O)cccc2C2C=CCC12 (stereo not drawn) | -2.3 | . | 17.4*
CC1CN(S(=O)(=O)c2ccc(Cl)c(C(F)(F)F)c2)CC(C)O1 (stereo not drawn) | 2.3 | . | 15.0*
COc1ccc(S(=O)(=O)Nc2ccc3c(c2)C(=O)N([C@@H](C)CO)C[C@@H](C)[C@H](CN(C)C(=O)NC2CCCCC2)OCCCC[C@H](C)O3)cc1 | -2.9 | . | -1.2
CC(C)(OC(=O)c1ccc(C(F)(F)F)cc1)c1cc2ccccc2c(=O)o1 | -4.5 | 0.1 | .
C[C@H]1CCCCO[C@@H](CN(C)C(=O)c2ccccc2)[C@@H](C)CN([C@@H](C)CO)C(=O)c2cc(NS(=O)(=O)c3ccc(Cl)cc3)ccc2O1 | 9.6 | -0.3 | -5.0
O=C1C(=Cc2cn(-c3ccccc3)nc2-c2ccc(OCc3ccccc3)cc2)SC(=S)N1CCS(=O)(=O)O | ? | -0.1 | 0.8
Cc1noc(C)c1S(=O)(=O)Nc1ccc2c(c1)C(=O)N([C@H](C)CO)C[C@@H](C)[C@@H](CN(C)Cc1ccc(C(F)(F)F)cc1)OCCCC[C@H](C)O2 | -4.0 | -0.1 | 14.7
COc1ccc([C@H]2C[C@H](n3cc(C4CC4)nn3)[C@@H](O)CN2C(=O)C2CCCCC2)cc1 | -8.3 | -0.1 | -1.2
Cc1noc(C)c1NC(=O)NCC[C@@H]1CC[C@@H](NC(=O)c2ccccc2)[C@H](CO)O1 | 5.2 | -0.1 | -6.6
SMILES | DENV2 CPE | E-selectin induc | SIRT5 block
C[C@@H]1CN([C@@H](C)CO)S(=O)(=O)c2ccc(C#CC3CC3)cc2O[C@@H]1CN(C)C(=O)c1cccc(F)c1 | -4.1 | 0.0 | 22.9*
COc1ccc(Cl)cc1NC(=O)c1cccc(NC(=O)CCC(=O)O)c1 | ? | -0.5 | 18.7*
CCCCCCCCCCCCCCC[C@@H](O)[C@@H](N)CO | -5.9 | 1.7 | 7.2
C[C@@H]1CN([C@H](C)CO)C(=O)c2cc(NC(=O)Cn3cnnn3)ccc2O[C@@H]1CN(C)Cc1ccc(Oc2ccccc2)cc1 | 12.8 | 88.5* | -2.3
CCOC(=O)N1CCN(C(=O)c2cc3cc(C)ccc3[nH]2)CC1 | -14.8 | 0.5 | 2.1
CC(C)NC(=O)NCC[C@H]1CC[C@H](NS(=O)(=O)c2ccc(-c3ccccc3)cc2)[C@H](CO)O1 | 0.8 | -0.3 | 0.2
C[C@H](CO)N1C[C@H](C)[C@@H](CN(C)S(=O)(=O)c2ccc(Cl)cc2)Oc2ccc(NC(=O)Nc3ccc(C(F)(F)F)cc3)cc2CC1=O | -0.7 | 0.1 | 0.7
C[C@@H]1CN([C@H](C)CO)C(=O)c2cc(NC(=O)Nc3ccc(C(F)(F)F)cc3)ccc2O[C@@H]1CN(C)Cc1ccccc1 | 83.2* | 0.9 | -3.1
c1cncc(-c2ccc3[nH]ccc3c2)c1 | -3.0 | 0.2 | -8.4
COc1cccc(C#Cc2ccc([C@H]3[C@H]4CN(C(=O)Cc5cccnc5)CC(=O)N4[C@H]3CO)cc2)c1 | -9.7 | -0.2 | 0.6
O=C(C[C@H]1C[C@@H]2c3cc(NC(=O)C4CCOCC4)ccc3O[C@@H]2[C@H](CO)O1)NCc1ccccc1F | 2.4 | -0.2 | -2.0
COc1ccc2c3c(n(C)c2c1)[C@H](CO)N(C(=O)CN(C)C)CC31CCN(Cc2cccnc2)CC1 | 15.5 | 0.4 | -1.4
N#Cc1cccc(-c2ccc(C3[C@H]4CNC[C@@H]3N4C(=O)Nc3cccc(F)c3)cc2)c1 (stereo partly drawn) | 0.6 | 0.2 | .
C[C@H](CO)N1C[C@H](C)[C@H](CN(C)C(=O)Nc2ccc3c(c2)OCO3)OCCCC[C@H](C)Oc2ccc(NS(=O)(=O)c3ccc(Cl)cc3)cc2C1=O | 18.9 | 0.2 | 5.2
CCCNC(=O)N1C[C@@H]2N[C@H](C1)C2c1ccc(-c2cccc(OC)c2)cc1 (stereo partly drawn) | 2.3 | 0.1 | -1.5
C[C@H](CO)N1C[C@H](C)[C@H](CN(C)C)Oc2ccc(NC(=O)Nc3ccccc3)cc2CC1=O | -5.0 | 273.5* | -0.4
C[C@@H]1CN([C@@H](C)CO)C(=O)c2cc(NC(=O)c3ccncc3)ccc2O[C@H]1CN(C)C(=O)NC1CCCCC1 | 35.3* | . | 3.5
COCC#Cc1ccc([C@H]2[C@H]3CN(Cc4cncnc4)CCCCN3[C@H]2CO)cc1 | 20.7* | -0.2 | 2.0
Cc1ccc(S(=O)(=O)Nc2ccc3c(c2)C(=O)N([C@@H](C)CO)C[C@H](C)[C@@H](CN(C)Cc2ccc(C(F)(F)F)cc2)OCCCC[C@H](C)O3)cc1 | -25.4 | . | 23.0*
CCCNC(=O)N1[C@H](C#N)[C@@H](c2ccccc2C2=CCCC2)[C@@H]1CO | 23.3* | -0.1 | 1.5
C[C@H]1CN([C@@H](C)CO)C(=O)c2cccc(NC(=O)Nc3ccccc3)c2O[C@@H]1CN(C)Cc1ccc(C(=O)O)cc1 | 5.8 | 0.6 | 1.1
